# Screening data (PubChem)
# TRPC4 block – inhibitors of mouse TRPC4 channel; Q9QUQ5; HEK293 TRPC4beta/mu-opioid, DAMGO-evoked Fluo4 calcium flux; active compounds read low; B-score at 10 µM; hit rate 0.39% among 300,000; AID 2247;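 active = B-score over 3 SD under the library average, no early fluorescence shift, positive overall ratio signal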
#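 Test system – stable TRPC4beta/mu-opioid receptor HEK293 cells · Probe or stimulus – DAMGO, a submaximal dose followed by a maximal one · Dosing – one concentration per compound · Signal – Fluo4 calcium fluorescence by kinetic imaging, 5 s 1 Hz baseline · Evaluation – per-well B score of integrated baseline-normalized Fluo4 ratio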
# TRPC6 activator – activates the mouse TRPC6 cation channel; HEK293-TRPC6 membrane potential dye fluorescence; active compounds read high; Q61143; AID 2550; hit rate 0.13% among 310,000; B-score at 10 µM;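 active = B-score of the integrated fluorescence ratio above library mean plus 3 SD, and starting fluorescence ratio within library mean plus 5 SD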;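 note: higher score means more depolarization so channel activation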
# Target sequence (Q61143 whole entry, looked up): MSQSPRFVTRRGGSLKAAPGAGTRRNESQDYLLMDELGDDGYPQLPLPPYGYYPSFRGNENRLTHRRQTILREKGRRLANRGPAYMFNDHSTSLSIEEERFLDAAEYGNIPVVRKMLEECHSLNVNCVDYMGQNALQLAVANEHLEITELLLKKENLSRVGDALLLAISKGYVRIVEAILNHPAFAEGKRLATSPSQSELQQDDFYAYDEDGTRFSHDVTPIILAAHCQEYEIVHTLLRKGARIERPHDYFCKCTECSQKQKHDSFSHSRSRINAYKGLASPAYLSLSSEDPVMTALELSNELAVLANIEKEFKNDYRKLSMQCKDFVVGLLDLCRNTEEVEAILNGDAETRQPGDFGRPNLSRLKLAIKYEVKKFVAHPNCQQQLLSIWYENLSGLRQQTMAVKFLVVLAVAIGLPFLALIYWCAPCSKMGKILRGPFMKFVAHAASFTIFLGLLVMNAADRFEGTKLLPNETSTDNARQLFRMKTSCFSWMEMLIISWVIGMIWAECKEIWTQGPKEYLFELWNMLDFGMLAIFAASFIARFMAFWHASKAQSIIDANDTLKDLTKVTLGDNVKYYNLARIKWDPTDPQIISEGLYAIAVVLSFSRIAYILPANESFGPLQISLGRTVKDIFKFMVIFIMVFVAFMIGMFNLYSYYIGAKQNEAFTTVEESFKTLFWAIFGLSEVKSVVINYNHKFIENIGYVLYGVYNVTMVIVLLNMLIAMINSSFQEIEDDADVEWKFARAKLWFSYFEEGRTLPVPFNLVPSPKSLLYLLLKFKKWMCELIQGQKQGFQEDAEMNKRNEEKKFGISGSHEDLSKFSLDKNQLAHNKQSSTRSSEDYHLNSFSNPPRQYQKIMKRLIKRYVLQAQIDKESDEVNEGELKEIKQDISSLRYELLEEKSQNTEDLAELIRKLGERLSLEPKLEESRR
# TRPC4 PAM – allosterically enhances the mouse TRPC4 cation channel; Q9QUQ5; HEK293 TRPC4beta/mu-opioid, DAMGO EC20, Fluo-4 Ca2+ flux; active compounds read high; B-score at 10 µM; hit rate 0.42% among 310,000;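 active = B-score of calcium response area above 5 SD of library B-scores, with initial fluorescence ratio within 5 SD of library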;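 note: B-score of integrated fluorescence ratio over time as area under calcium response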
# TRPC4 act – TRPC4 (mouse) channel activation. Q9QUQ5. HEK293 TRPC4beta/mu-opioid, Fluo4 calcium fluorescence; active compounds read high. B-score at 10 µM. hit rate 0.49% among 310,000;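 active = B-score above 5 SD of library B-scores, and initial fluorescence ratio not above library mean plus 5 SD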;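 note: positive B-score marks a calcium rise read as TRPC4 activation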
#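 Test system: HEK293 cells stably co-expressing mouse TRPC4beta and mu-opioid receptor | Schedule: Fluo4 dye loading 45 min at room temperature, 110 s recording | Measured by: Kinetic Fluo4 calcium fluorescence, 5 s baseline at 1 Hz | Evaluation: B score of integrated ratio | Controls: Buffer (low) and maximal DAMGO (high)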
# TRPC6 inhibitor – inhibitors of mouse TRPC6 channel; Q61143; HEK293-TRPC6, membrane potential dye, ACh-evoked depolarization; active compounds read low; B-score at 10 µM; hit rate 1.1% among 310,000; AID 2553;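 active = B-score under library mean minus 3 SD, initial fluorescence not abnormally high, positive integrated signal ratio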;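 note: B-score derived from integrated fluorescence ratio over the kinetic read; more negative B-score means stronger inhibition of depolarization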
# DNA FID counter – displaces DNA intercalator in HCV helicase counter-screen. DNA fluorescent intercalator displacement, fluorescence. inhibition, % at 7.9 µM. hit rate 0.17% among 290,000. AID 1845; in the data active = inhibition above about 37%;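 note: 0% = vehicle and 100% = reference compound; higher means more ethidium bromide displaced from hairpin DNA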
# TRPC4 sel inh 2 – second check of whether TRPC6 inhibitors also affect mouse TRPC4; shares compounds with TRPC6 inhibitor; HEK293 TRPC4/MOR, membrane potential dye fluorescence; channel activated by saturating DAMGO dose; inhibition, % at 10 µM; hit rate 42% among 920; AID 2776;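 active = compounds whose fluorescence signal differed from control wells by over 3 SD, either direction, in both duplicate plates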
# TRPC4 spec – selectivity of TRPC6 inhibitors: effect on mouse TRPC4 | activity change, negative = inhibition, % at 10 µM | shares compounds with TRPC6 inhibitor | hit rate 61% among 920 | HEK293 TRPC4/mu-opioid, membrane potential fluorescence;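 active = rise or fall in signal beyond 3 SD of buffer-only wells in both replicate plates, either sign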;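 note: integrated kinetic ratio of fluorescence range over baseline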
# HEK293 MPD ctr 2-1 – second counter-screen for TRPC6 inhibitors: parental HEK293 cells; hit rate 31% among 920; signal change vs control, % at 10 µM; parental HEK293 membrane potential dye fluorescence; maximal acetylcholine challenge after compound addition; AID 2779; shares compounds with TRPC6 inhibitor;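 active = membrane potential signal moving either way by over 3 SD of the maximum-effect control, in both duplicate plates, meaning non-specific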
# HEK293 MPD ctr-1 – counter-screen for TRPC6 inhibitors: effect in parental HEK293 cells; AID 2780; membrane potential signal change, % at 10 µM; parental HEK293 membrane potential dye fluorescence; hit rate 60% among 920; shares compounds with TRPC6 inhibitor;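 active = membrane potential signal shifting up or down by more than 3 SD of buffer-only wells, on both duplicate plates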
# HEK293 MPD ctr-2 – checks TRPC6 modulator effects in parental HEK293 cells. AID 488924. membrane potential signal change, % at 10 µM. shares compounds with TRPC6 inhibitor. hit rate 51% among 2,400. membrane potential dye fluorescence;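 active = membrane potential signal moves up or down beyond 5 SD from buffer-only wells, on both duplicate plates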
# HEK293 MPD ctr 2-2 – second check of TRPC6 modulator effects in parental HEK293 cells | shares compounds with TRPC6 inhibitor | membrane potential dye fluorescence; after compound, maximal acetylcholine stimulation | inhibition, % at 10 µM | hit rate 14% among 2,400;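 active = membrane potential signal drops by more than 5 SD from the mean control signal, in both duplicate plates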;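 note: plate controls were acetylcholine ECmax control wells for no effect and buffer only wells for full effect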
# TRPC4 ctr mod – selectivity of TRPC6 modulators against mouse TRPC4 | shares compounds with TRPC6 inhibitor | HEK293 TRPC4/mu-opioid, membrane potential fluorescence | percent change from control (negative = decrease, positive = increase), % at 10 µM | hit rate 69% among 2,400;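 active = membrane potential signal moved up or down beyond 5 SD of buffer control wells, in both duplicate plates, actives on both sides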;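 note: plate controls were assay buffer wells for no effect and DAMGO maximal-effect wells for full effect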
# TRPC4 ctr inh 2 – second check of whether TRPC6 modulators also affect mouse TRPC4; shares compounds with TRPC6 inhibitor; AID 488928; HEK293 TRPC4/mu-opioid, membrane potential dye fluorescence; stimulated with maximal-effect DAMGO; inhibition, % at 10 µM; hit rate 55% among 2,400;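 active = drop in membrane potential signal beyond 5 SD of the control wells in both duplicate plates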;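 note: TRPC4 counter screen for TRPC6 hits run under conditions tuned for TRPC6 not TRPC4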
# TRPC6 block conf – mouse TRPC6 inhibitor confirmation; hit rate 43% among 3,300; inhibition, % at 10 µM; AID 488960; shares compounds with TRPC6 inhibitor; HEK293-TRPC6, membrane potential dye, ACh-evoked depolarization;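 active = fluorescence ratio falls more than 5 SD below the full-stimulation control mean, in both duplicate runs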;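 note: integrated fluorescence ratio of peak minus minimum over baseline after agonist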
# TRPC6 act confirm – confirmation of mouse TRPC6 activators | shares compounds with TRPC6 inhibitor | HEK293-TRPC6 membrane potential dye fluorescence, FDSS | activation, % at 10 µM | hit rate 11% among 2,800 | AID 488961;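 active = ratio signal rise beyond 5 SD above unstimulated control wells' mean, seen in both duplicate runs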;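 note: plate controls were buffer EC0 wells for no effect and acetylcholine ECmax response for full effect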
# The depositor's hits bear a star; i = inactive; · = no result given; + = active, no number. Only some compounds are listed: those with a hit (about 2.3% of all), similar ones and a draw of the others.
SMILES,TRPC4 block,TRPC6 activator,TRPC4 PAM,TRPC4 act,TRPC6 inhibitor,DNA FID counter,TRPC6 block conf,others
COc1cc2c(cc1O)C[C@H]1NCCc3cc4c(c-2c31)OCO4,i,i,i,i,-9.05*,38.0*,52.5%*,TRPC4 sel inh 2=70.5%*;TRPC4 spec=-27.7%*;HEK293 MPD ctr 2-1=i;HEK293 MPD ctr-1=-398.5%*;TRPC6 act confirm=i
COc1cccc(CNCCc2c[nH]c3ccccc23)c1,i,i,i,i,i,21.5,·,
COc1ccc(CNCCc2c[nH]c3ccccc23)c(OC)c1C,i,i,i,182*,i,13.3,·,
Cc1ccc(C2CC3CCC(C2)N3Cc2ccccc2F)cc1 (stereo not drawn),i,13.4*,i,i,i,2.7,i,HEK293 MPD ctr-2=127.0%*;HEK293 MPD ctr 2-2=i;TRPC4 ctr mod=49.0%*;TRPC4 ctr inh 2=42.5%*;TRPC6 act confirm=57.5%*
CC(C)n1c(O)c(C=NCc2ccccc2)c(=O)[nH]c1=S,i,i,i,i,i,-12.8,·,
CCN(CC)c1ccc(/C=C/[N+](=O)[O-])cc1,i,55.5*,i,105*,i,5.8,·,HEK293 MPD ctr-2=+;HEK293 MPD ctr 2-2=+;TRPC4 ctr mod=386.0%*;TRPC4 ctr inh 2=32.0%*;TRPC6 act confirm=433.5%*
COc1cc(OC)c([C@H]2C=C(C)[C@H]3C[C@@H]2C3(C)C)c(OC)c1,i,i,i,i,i,·,·,
COc1ccc(CC2c3cc(OC)c(OC)cc3CCN2C)cc1O (stereo not drawn),i,i,i,i,i,-5.7,·,
CSc1ncc(CN2CCCC(C(=O)c3ccccc3SC)C2)cn1 (stereo not drawn),i,i,i,i,i,-9.8,·,
CCN1CCN(C(=O)Cc2ccccc2OC)CC1,i,i,i,79*,i,-2.1,·,
COc1ccc(C(=O)c2nc3ccccc3n2C(C)C)cc1,i,i,i,i,i,-20.2,·,
COc1cccc(NP(=O)(Oc2ccc(Cl)cc2)Oc2ccc(Cl)cc2)c1,i,i,i,i,i,-4.1,·,
O=C(O)c1ccc(NC(=O)N2C[C@H]3C[C@@H](C2)c2cccc(=O)n2C3)cc1,i,i,i,i,i,-1.4,·,
NC(=O)CS(=O)C(c1ccccc1)c1ccccc1 (stereo not drawn),·,·,·,·,·,0.3,·,
CN1CCN(c2cn[nH]c(=O)c2Cl)CC1,i,i,i,i,i,12.4,·,
